# Measurements taken from ChEMBL document CHEMBL5653620, “Activating the Wnt/β-Catenin Pathway for the Treatment of Melanoma--Application of LY2090314, a Novel Selective Inhibitor of Glycogen Synthase Kinase-3” (PLoS One, 2015).
# Activity calls are given as the source filed them. The calls are words filed in the database; no cut-off is given here.
# What was measured:
# [1] = molecular target: Glycogen synthase kinase-3 (Homo sapiens) (UniProt P49840+P49841); assay: Inhibition of GSK3 in human A-375 cells harbouring TCF/LEF luciferase reporter gene assessed as increase in wnt signaling incubated for 5 hrs by Bright-Glo luciferase assay; assay type: cell-based
# Sequence of Glycogen synthase kinase-3 (Homo sapiens) (P49840 whole entry, looked up): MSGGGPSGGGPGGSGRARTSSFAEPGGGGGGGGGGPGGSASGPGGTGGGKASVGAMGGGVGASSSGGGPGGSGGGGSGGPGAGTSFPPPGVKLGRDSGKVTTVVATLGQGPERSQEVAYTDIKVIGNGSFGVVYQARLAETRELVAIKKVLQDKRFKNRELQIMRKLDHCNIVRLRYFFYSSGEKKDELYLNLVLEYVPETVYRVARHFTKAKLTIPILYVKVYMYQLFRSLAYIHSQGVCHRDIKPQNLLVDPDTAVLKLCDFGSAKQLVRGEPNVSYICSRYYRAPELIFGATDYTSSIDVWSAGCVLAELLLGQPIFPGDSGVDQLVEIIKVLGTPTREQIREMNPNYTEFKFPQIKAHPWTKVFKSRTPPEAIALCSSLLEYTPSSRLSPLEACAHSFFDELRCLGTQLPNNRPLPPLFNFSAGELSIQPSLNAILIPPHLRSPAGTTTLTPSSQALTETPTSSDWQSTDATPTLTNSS
# Sequence of Glycogen synthase kinase-3 (Homo sapiens) (P49841 whole entry, looked up): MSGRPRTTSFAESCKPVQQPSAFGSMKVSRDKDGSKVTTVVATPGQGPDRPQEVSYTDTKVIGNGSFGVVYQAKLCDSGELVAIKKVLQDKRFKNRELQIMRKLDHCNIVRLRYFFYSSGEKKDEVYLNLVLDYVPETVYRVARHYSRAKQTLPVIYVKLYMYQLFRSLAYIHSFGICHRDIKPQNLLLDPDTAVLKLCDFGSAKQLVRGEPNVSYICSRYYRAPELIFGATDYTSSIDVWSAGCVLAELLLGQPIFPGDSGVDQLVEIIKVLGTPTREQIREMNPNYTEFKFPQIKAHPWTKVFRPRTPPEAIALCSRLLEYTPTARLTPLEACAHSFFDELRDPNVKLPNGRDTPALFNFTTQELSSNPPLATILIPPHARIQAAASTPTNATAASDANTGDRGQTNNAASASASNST
# In short: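 A375 cells carried a lentiviral TCF/LEF-responsive luciferase reporter, selected with puromycin 1 μg/ml for 3 days. Cells were seeded at 10,000 per well and moved to 2% FBS medium. Agents were given at 0.5 nmol/L–1 μmol/L for 5 h, and luciferase was read with Bright-Glo substrate.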
# [2] = test system: SK-MEL-2; assay: Antiproliferative activity against human SK-MEL-2 cells harboring NRAS Q61R mutation assessed as reduction in cell viability incubated for 72 hrs by CellTitre-Glo assay; assay type: functional, cell-based; details: SK-MEL-2, 72 h
# In short: (§1)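 Cells seeded at 2,000 per well and left to adhere overnight. After 24 h, medium was switched to growth medium with 2% FBS. Test agent was added at 0.5 nmol/L to 10 μmol/L for 72 h. Viability was read by CellTiter-Glo luminescence. IC50 came from nonlinear regression sigmoidal dose-response fits.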
# [3] = test system: CHL-1; assay: Antiproliferative activity against human CHL-1 cells assessed as reduction in cell viability incubated for 72 hrs by CellTitre-Glo assay; assay type: functional, cell-based; details: CHL-1, 72 h; in short: as §1
# [4] = Antiproliferative activity against human MEXF1341 cells harboring NRAS Q61 mutation assessed as reduction in cell viability incubated for 72 hrs by CellTitre-Glo assay; assay type: functional, cell-based; details: MEXF1341, 72 h; in short: as §1
# [5] = test system: M14; assay: Antiproliferative activity against human M14 cells harboring BRAF V600E mutation assessed as reduction in cell viability incubated for 72 hrs by CellTitre-Glo assay; assay type: functional, cell-based; details: M14, 72 h; in short: as §1
# [6] = test system: A-375; assay: Antiproliferative activity against human A-375 cells harboring BRAF V600E mutation assessed as reduction in cell viability incubated for 72 hrs by CellTitre-Glo assay; assay type: functional, cell-based; details: A-375, 72 h; in short: as §1
# [7] = Antiproliferative activity against human MEXF462 cells harboring BRAF V600E mutation assessed as reduction in cell viability incubated for 72 hrs by CellTitre-Glo assay; assay type: functional, cell-based; details: MEXF462, 72 h; in short: as §1
# [8] = Antiproliferative activity against human MEL1102 cells harboring NRAS Q61K mutation assessed as reduction in cell viability incubated for 72 hrs by CellTitre-Glo assay; assay type: functional, cell-based; details: MEL1102, 72 h; in short: as §1
# [9] = Antiproliferative activity against human MEXF1792 cells harboring NRAS G13D mutation assessed as reduction in cell viability incubated for 72 hrs by CellTitre-Glo assay; assay type: functional, cell-based; details: MEXF1792, 72 h; in short: as §1
# [10] = Antiproliferative activity against human MEXF276 cells harboring BRAF V600E mutation assessed as reduction in cell viability incubated for 72 hrs by CellTitre-Glo assay; assay type: functional, cell-based; details: MEXF276, 72 h; in short: as §1
# [11] = test system: SK-MEL-28; assay: Antiproliferative activity against human SK-MEL-28 cells harboring BRAF V600E mutation assessed as reduction in cell viability incubated for 72 hrs by CellTitre-Glo assay; assay type: functional, cell-based; details: SK-MEL-28, 72 h; in short: as §1
# [12] = test system: A2058; assay: Antiproliferative activity against human A2058 cells harboring BRAF V600E/PTEN null mutation assessed as reduction in cell viability incubated for 72 hrs by CellTitre-Glo assay; assay type: functional, cell-based; details: A2058, 72 h; in short: as §1
# [13] = test system: M14; assay: Antiproliferative activity against human vemurafenib-resistant M14 cells harboring BRAF V600E mutation assessed as reduction in cell viability incubated for 72 hrs by CellTitre-Glo assay; assay type: functional, cell-based; details: M14, 72 h
# In short: (§2)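 Resistant A375 or M14 lines were derived by growth in vemurafenib over 3 months. Cells were seeded at 2,000 per well and allowed to adhere overnight, then moved to 2% FBS growth medium. Agents were added at 0.5 nmol/L–10 μmol/L for 72 h. Viability was read by CellTiter-Glo, and IC50 was taken from sigmoidal nonlinear regression.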
# [14] = test system: M14; assay: Antiproliferative activity against human M14 cells transfected with Axin1 shRNA assessed as reduction in cell viability incubated for 72 hrs by CellTitre-Glo assay; assay type: functional, cell-based
# In short: (§3)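 A375 or M14 cells were transduced with lentiviral shRNA particles (target or control) at MOI 2 with polybrene 8 μg/ml. Puromycin selection at 2 μg/ml began 48 h later, and knockdown was checked by immunoblot. Cells were seeded at 2,000 per well in 2% FBS medium, exposed to agents for 72 h, and read by CellTiter-Glo.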
# [15] = test system: A-375; assay: Antiproliferative activity against human vemurafenib-resistant A-375 cells harboring BRAF V600E mutation assessed as reduction in cell viability incubated for 72 hrs by CellTitre-Glo assay; assay type: functional, cell-based; details: A-375, 72 h; in short: as §2
# [16] = test system: A-375; assay: Antiproliferative activity against human A-375 cells transfected with Axin1 shRNA assessed as reduction in cell viability incubated for 72 hrs by CellTitre-Glo assay; assay type: functional, cell-based; in short: as §3
# [17] = test system: M14; assay: Antiproliferative activity against human M14 cells transfected with beta-catenin shRNA assessed as reduction in cell viability incubated for 72 hrs by CellTitre-Glo assay; assay type: functional, cell-based; in short: as §3
# [18] = test system: A-375; assay: Antiproliferative activity against human A-375 cells transfected with beta-catenin shRNA assessed as reduction in cell viability incubated for 72 hrs by CellTitre-Glo assay; assay type: functional, cell-based; in short: as §3
Structure (SMILES),inhibition [1],IC50 [2],IC50 [3],IC50 [4],IC50 [5],IC50 [6],IC50 [7],IC50 [8],IC50 [9],IC50 [10],IC50 [11],IC50 [12],IC50 [13],Activity [14],IC50 [15],Activity [16],Activity [17],Activity [18]
Nc1nc2ccc(OC(F)(F)F)cc2s1,Active,–,–,–,–,–,–,–,–,–,–,–,–,–,–,–,–,–
CC(=O)O/N=C1/C(=C2/C(=O)Nc3cc(Br)ccc32)Nc2ccccc21 [6-BROMOINDIRUBIN-3'-ACETOXIME],Active,942 nM,1460 nM,1150 nM,646 nM,914 nM,605 nM,750 nM,4940 nM,954 nM,> 5000 nM,361 nM,–,–,–,–,–,–
CCCS(=O)(=O)Nc1ccc(F)c(C(=O)c2c[nH]c3ncc(-c4ccc(Cl)cc4)cc23)c1F [VEMURAFENIB],–,> 10000 nM,> 10000 nM,–,88 nM,102 nM,–,1260 nM,–,–,–,–,3860 nM,Active,5480 nM,Active,Active,Active
